Source: PubChem BioAssay (several laboratories)
Only some compounds are listed: those with a hit (about 2.2% of all), similar ones and a draw of the others.
V-ATPase pH: yeast V-ATPase proton transport regulation by pHLuorin; AID 504577; S. cerevisiae, pHLuorin cytosolic pH fluorescence; response, % at 10 µM; 350,000 compounds, 0.37% hits; in the data active = response mostly above about 7.3%, no sharp cut-off; inactive = mostly below about 5.4%; note: actives read high
NRP1-CendR mod: modulators of CendR peptide binding to human neuropilin-1. FAM-RPARPAR peptide binding to NRP-1, fluorescence polarization. inhibition, % at 25 µM. 360,000 compounds, 0.85% hits;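 active = inhibition or corrected inhibition above about 18%, plus a signal ratio from 0.5 to 1.5, limit read from the data, passing the limit was not always enough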
ASAP1 inh: inhibitors of human ASAP1 ArfGAP activity; 360,000 compounds, 0.19% hits; ASAP1-stimulated ARF1 GTP hydrolysis, GDP FP detection; inhibition, % at 16.5 µM; in the data active = inhibition above about 25%;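 note: 0% = vehicle with enzyme and substrate and 100% = no enzyme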
Target sequence (Q9ULH1 325-724 limits assumed): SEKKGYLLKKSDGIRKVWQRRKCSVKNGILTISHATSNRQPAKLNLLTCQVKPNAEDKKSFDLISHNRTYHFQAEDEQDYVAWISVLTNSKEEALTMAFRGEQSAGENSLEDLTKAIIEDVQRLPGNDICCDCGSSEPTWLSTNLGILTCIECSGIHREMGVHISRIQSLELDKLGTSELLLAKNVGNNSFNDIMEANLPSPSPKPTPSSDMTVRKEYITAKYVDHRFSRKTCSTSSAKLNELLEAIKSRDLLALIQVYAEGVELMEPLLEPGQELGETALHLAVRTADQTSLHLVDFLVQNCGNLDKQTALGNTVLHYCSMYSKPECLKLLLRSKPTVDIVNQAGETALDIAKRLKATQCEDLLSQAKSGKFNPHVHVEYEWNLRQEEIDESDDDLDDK
Granule exo inh: blocks lytic granule exocytosis | TALL-104 LAMP-1 surface exposure, flow cytometry; cells stimulated with thapsigargin and PMA | 360,000 compounds, 0.66% hits | inhibition, % at 10 µM;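 active = inhibition above about 55%, limit read from the data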
ARFGAP1 inh: rat ARFGAP1 inhibition | Q62848 | Arfgap1-stimulated ARF1 GTP hydrolysis, GDP FP detection | inhibition, % at 16.5 µM | 360,000 compounds, 0.26% hits | AID 651572;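 active = inhibition above a per-plate limit, mean inhibition of low control wells plus 3 SD, cut at about 25% in these data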;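 note: 0% = DMSO wells with enzyme and 100% = wells lacking Arfgap1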
Target sequence (Q62848 1-136 limits assumed): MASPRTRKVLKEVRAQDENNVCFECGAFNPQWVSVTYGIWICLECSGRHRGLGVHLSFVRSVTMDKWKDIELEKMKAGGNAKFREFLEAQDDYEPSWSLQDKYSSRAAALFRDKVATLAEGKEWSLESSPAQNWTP
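system = rat Arfgap1 catalytic domain, aa 1-136 | technique = FP, GDP Alexa 633 tracer displaced from anti-GDP antibody, 620/688 nm | compound = one concentration, 16.5 µM, DMSO 1.26% | medium = HEPES-based buffer, pH 7.5 | timing = compound-enzyme preincubation 20 min, reaction 120 min, detection 60 min, 25 °C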
ARFGAP1 inh conf: confirmation of rat ARFGAP1 inhibitors. ARFGAP1-stimulated ARF1 GTP hydrolysis, GDP tracer FP. 890 compounds, 30% hits. shares compounds with ARFGAP1 inh. inhibition, % at 16.5 µM. AID 651608;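 active = average inhibition over triplicates above the hit cutoff set in the earlier primary screen, cut at about 25% in these data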;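 note: 0% = Arfgap1 plus ARF1-GTP with DMSO and 100% = wells lacking Arfgap1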
* = called active by the depositor; nt = no result shown.

SMILES	V-ATPase pH	NRP1-CendR mod	ASAP1 inh	Granule exo inh	ARFGAP1 inh	ARFGAP1 inh conf
O=C(Nc1ccc(Cl)cc1)N1CCSC1=NCc1ccccc1	1	9	5	10	5	nt
COc1ccc(-c2c(-c3ccc(OCC(=O)NN)cc3O)n[nH]c2C(F)(F)F)cc1	0	8	25	0	32*	24
CN(C)/C=C1\C(=O)Oc2ccccc2C1=O	2	-25	-11	5	-5	nt
Cc1cc(C)n2nc(C(=O)OCC(=O)NCc3ccccc3)nc2n1	1	12	7	4	3	nt
Cc1cc(C)n(CCC(=O)N/N=C/c2ccc(O)cc2)n1	1	5	11	16	-6	nt
CCN1CCN(C(=O)CSc2cc(=O)n(CC)c3ccccc23)CC1	2	-5	5	2	0	nt
CCCc1ccc(Oc2cn[nH]c2-c2ccc(O)c(C)c2O)cc1	2	-10	14	33	27*	31*
Cc1cc(C)c(S(=O)(=O)N(CC(=O)NCc2cccnc2)C2CCCCC2)c(C)c1	0	0	-5	0	30*	4
O=C(/C=C/c1ccccc1)Nc1nc(-c2ccncc2)cs1	0	1	4	15	35*	62*
O=C(N[C@H](C(=O)N1CCC[C@H]1C(=O)NC1CCCC1)C1CCCCC1)c1ccc(Cl)cc1Cl	nt	nt	14	nt	5	nt
CC(C(=O)Nc1nc(-c2ccc(F)c(F)c2)cs1)N1C(=O)C2CC=CCC2C1=O (centres undefined)	-5	13	6	-2	27*	2
COC(=O)[C@]12C[C@H](CC(=O)N3CCOCC3)C(=O)N(CCC3=CCCCC3)C1=C[C@H](COCc1ccccc1)O[C@@H]2C	nt	nt	-8	nt	-1	nt
COc1cc2c(cc1OC)CN(Cc1ccccc1)CC2	-4	-4	4	-2	-12	nt
CN1/C(=C\C(=S)NC(=O)c2cccc(Br)c2)C(C)(C)c2ccccc21	-1	-38	9	3	-1	nt
COc1ccc(NC(=O)C2CCCN(S(=O)(=O)c3ccc4c(c3)CC(C)N4C(C)=O)C2)cc1 (centres undefined)	3	3	-2	-5	26*	1
COC(=O)c1cc2c(c3c4cc(F)ccc4n(S(=O)(=O)c4cccc(C)c4)c13)C(=O)N(C)C2	nt	nt	-2	nt	-4	nt
Cc1c(C(c2cccc(Br)c2)c2c(C)n(C)n(-c3ccccc3)c2=O)c(=O)n(-c2ccccc2)n1C	-5	18	3	6	-13	nt
CC1(c2ccc3c(c2)OCCCO3)NC(=O)N(CC(=O)NCCc2ccccc2)C1=O (centres undefined)	3	11	-2	-7	3	nt
O=C(NCCCO)C(=O)Nc1cc2c3c(c1)CCC(=O)N3CCC2	-3	5	-2	0	27*	0
COc1ccc(NC(=S)N(CCCN2CCC(C)CC2)Cc2cccs2)cc1Cl	6	-7	12	12	-10	nt
CN1CCN(c2ncnc3c2ncn3[C@H]2CN(Cc3ccc4c(c3)OCO4)C[C@@H](CO)O2)CC1	nt	0	10	14	-12	nt
NS(=O)(=O)c1ccc(CCNC(=O)CNS(=O)(=O)c2cccc(Br)c2)cc1	0	-13	3	-4	28*	-2
O=C(Nc1cccc(Cl)c1)Nc1sccc1-c1nc2ccccc2s1	8	-38	5	8	27*	12
Cc1ccc(C(C)C)c(OCc2ccc(C(=O)N/N=C/c3ccc(O)cc3O)cc2)c1	2	-5	22	-4	30*	32*
Cc1ccccc1C(=O)N1CCC[C@@H]1C(=O)N1CCC[C@H]1C(=O)NCc1ccccc1	nt	nt	-7	nt	6	nt
SMILES	V-ATPase pH	NRP1-CendR mod	ASAP1 inh	Granule exo inh	ARFGAP1 inh	ARFGAP1 inh conf
Cn1c(=O)c2c(-c3ccccc3F)c3c(nc2n(C)c1=O)-c1ccccc1C3O (centres undefined)	-5	-2	-3	-1	25*	0
O=C(NCC1CCN(c2ccc(S(=O)(=O)N3CCOCC3)cc2)CC1)c1ccc(Cl)cc1	-1	-6	-8	2	26*	2
C#CCNC(=O)C1=C[C@H](C2CCCCC2)C[C@H](OCc2ccc(CO)cc2)O1	-1	-9	5	-6	-7	nt
COC(=O)C1=C(C)N(Cc2ccccc2)C(=NCCc2ccccn2)N[C@H]1c1cccc(C(F)(F)F)c1	-2	12	0	0	4	nt
CC1=C(C(=O)OCc2ccccc2)N2C(=O)[C@@H](NC(=O)COc3ccccc3)[C@H]2SC1	0	-10	18	3	-5	nt
Cc1[nH]c2ccccc2c1CC(=O)Nc1ccc(N(C)c2cccnc2)c(-c2ccc(F)c(F)c2)c1	nt	nt	-1	nt	5	nt
N#Cc1ccsc1NC(=O)COC(=O)c1ccc2ccccc2c1	-2	-39	23	13	27*	20
CC(OC(=O)c1cc2c(s1)CCCCC2)C(=O)NC(N)=O (centres undefined)	-1	-3	-12	0	28*	-4
O=C(COC(=O)c1ccccc1F)Nc1ccc(S(=O)(=O)N2CCOCC2)cc1	3	-14	14	-7	27*	6
O=C(COc1ccc(Cl)cc1)Nc1ccc2c(c1)CCC2	-2	-18	-7	-13	30*	8
Cc1nc2ccc(NC(=O)c3ccc(Cl)c(NC(=O)c4cccs4)c3)cc2s1	-2	-14	19	3	26*	14
O=C1CSc2ccc(C(=O)Nc3cccc(S(=O)(=O)Nc4ccc(Br)cc4)c3)cc2N1	-1	-3	15	63*	33*	25*
CCOC(=O)C1(Cc2cccc(OC)c2)CCN(Cc2cccn2-c2nccs2)CC1	-4	2	-15	-1	2	nt
Cc1ccc2nc(-c3ccc(SCC(=O)Nc4nc(C)cs4)nc3)[nH]c2c1	-1	-17	-6	-1	25*	33*
COc1cc(OC)cc(-c2sc3ccc(OC)cc3c2-c2ccc(O)cc2)c1	-2	20	13	21	26*	12
CCC(C)C(=O)Nc1cc(OC)c(OC)cc1C(=O)O (centres undefined)	5	4	-4	-3	28*	7
COc1cc(/C=C/C(=O)OCC(=O)N2CC(C)OC(C)C2)ccc1OCC#N (centres undefined)	0	7	5	-3	1	nt
O=C(N/N=C/c1c[nH]c2ccccc12)c1[nH]c2ccc(Br)cc2c1-c1ccccc1	2	-4	1	1	30*	17
CCOc1cc(C(=S)N2CCN(C)CC2)ccc1OCC(=O)N1CCCC1	-2	18	-9	-2	15	nt
CC(=O)c1cccc(S(=O)(=O)N2CCC(C(=O)N(C)Cc3ccc(Cl)s3)CC2)c1	1	-4	-10	-4	-3	nt
